Screening results from PubChem BioAssay.
HUVEC prolif 384 – inhibitors of human endothelial cell proliferation | viability, % at 10 µM (by protocol) | hit rate 1.1% among 86,000 | HUVEC proliferation, CellTiter-Glo luminescence, 72 h; hits give low values | AID 648;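 active = viability at or below 30%; inactive = viability above 30%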
MT1-MMP txn act – MT1-MMP promoter transcription activation; HT1080 MT1-MMP promoter luciferase reporter, luminescence, overnight; hits give high values; activation factor at 10 µM; hit rate 0.16% among 86,000; AID 750;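 active = activation factor of at least 2 for MT1-MMP transcription at 10 µM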
PTK2B oligo ant – Pyk2 (human) oligomerization antagonism | Q293 cells, Pyk2 FERM NanoBiT luminescence; hits give low values | hit rate 0.83% among 99,000 | z-score (the deposit names both 25 µM and 10 µM) | AID 1347419;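 active = Z-score of -3 or lower, scaled per plate to the spread of control and sample wells; inactive = z-score above -3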;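 note: negative z-score means lost luminescence so less FERM oligomerization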
H69AR inhibit – growth inhibitors of human H69AR lung tumor cells | H69AR lung tumor viability, ATP luminescence, 72 h; hits give low values | viability, % at 10 µM | AID 598 | hit rate 6% among 85,000;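 active = viability at or below 40%; inactive = viability above 40%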;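 note: multidrug resistant small cell line overexpressing MRP-1 efflux transporter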
Lung fibro prol – blocks proliferation of human lung fibroblasts; LL 47 human lung fibroblast viability, ATP luminescence; hits give low values; viability, % at 10 µM; hit rate 1.1% among 85,000; AID 719;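 active = viability at or below 50% in the single dose screen; inactive = viability above 50%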;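 note: compound exposure lasted 72 h before the ATP readout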
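Material: human LL 47 lung fibroblast cells; quantity: 1,150 cells/well; medium: IMEM plus 15% FBS; doses: 0.1% DMSO in all compound wells; timing: overnight attachment after seeding, then 72 h compound exposure at 37 °C; detection: CellTiter-Glo luminescence; measure: % viability of median cell-only signal; controls: cell-only wells, no compound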
Jurkat viability – reduces viability or proliferation of Jurkat cells; AID 463; Jurkat E6.1 viability, ATP luminescence, 48 h; hit rate 1.2% among 56,000; inhibition, % at 4 µM;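 active = inhibition above the mean inhibition of all tested compounds plus 3 SD, cut at about 28% in these data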
Of the large screens only hits and unclear results are named; the others gave an inactive call. Rows were chosen to be rich in hits. Some 5.9% of all compounds tested hit in one or more screens of this group.

Cc1ccc(-c2cc(C(F)(F)F)n3nc(C(=O)NCCCn4ccnc4)cc3n2)cc1C	none (no result: HUVEC prolif 384, MT1-MMP txn act, H69AR inhibit, Lung fibro prol, Jurkat viability)
Clc1cnc(N/N=C/c2cccs2)c(Cl)c1	Lung fibro prol 49 (no result: Jurkat viability)
CCOC(=O)c1c(NC(=O)Cn2c(C)nc3ccccc32)sc2c1CCC2	H69AR inhibit 36
CCC(C)(C)c1ccc2c(c1)C(=O)c1ccccc1C2=O	none (no result: HUVEC prolif 384, MT1-MMP txn act, H69AR inhibit, Lung fibro prol, Jurkat viability)
CCN1C(=O)/C(=C/c2ccc(OC)c(OC)c2)N=C1SCC(=O)NCc1ccco1	none (no result: HUVEC prolif 384, MT1-MMP txn act, H69AR inhibit, Lung fibro prol, Jurkat viability)
c1ccc(-n2cnc3cc(NCc4cccs4)ccc32)cc1	H69AR inhibit 23 (no result: Jurkat viability)
c1coc(CNc2nc3ccccc3n2CCN2CCOCC2)c1	none
CCN(CC)c1ccc2c(c1)OC(N)=C(C#N)C2c1cccnc1 (centres undefined)	Jurkat viability 97.0 (no result: HUVEC prolif 384, H69AR inhibit, Lung fibro prol)
CCOC(=O)c1c(-c2ccccc2)oc2ccc(O)c(CN3CCCC3)c12	HUVEC prolif 384 3.5, H69AR inhibit 5.3 (no result: Jurkat viability)
C=CCn1c(SCC(=O)c2ccc(Br)cc2)nnc1C(CC(C)C)NC(=O)c1cccs1 (centres undefined)	none (no result: MT1-MMP txn act, Jurkat viability)
CCOC(=O)CN1C(=O)C2Cc3ccccc3CN2C1=S (centres undefined)	none (no result: HUVEC prolif 384, MT1-MMP txn act, H69AR inhibit, Lung fibro prol, Jurkat viability)
Cc1nc(C)c(C(=O)Nc2ccc(Oc3ccccc3)cc2)o1	Jurkat viability 30
O=C(CSc1ccccc1)Nc1ccncc1	none (no result: Jurkat viability)
CCN(CC)CCOc1ccc(Br)cc1	none (no result: MT1-MMP txn act)
Cc1cc(N2CCCC2=O)cc(C)c1S(=O)(=O)NCCOc1ccc(C(C)(C)C)cc1	H69AR inhibit 33 (no result: Jurkat viability)
CCOC(=O)CC(=O)CSc1nc2c(cc1C#N)CCC2	H69AR inhibit 34.6 (no result: Jurkat viability)
Cc1ccc(C)c(-c2cc(C(=O)Nc3sc(C)c(C)c3C(N)=O)c3ccccc3n2)c1	none (no result: HUVEC prolif 384, MT1-MMP txn act, H69AR inhibit, Lung fibro prol, Jurkat viability)
N#C/C(=C\c1cn(CC(=O)N2CCCCC2)c2ccccc12)C(=O)NCc1ccc2c(c1)OCO2	none (no result: HUVEC prolif 384, MT1-MMP txn act, H69AR inhibit, Lung fibro prol, Jurkat viability)
CN1C(=O)C(O)(CC(=O)c2ccc3c(c2)OCO3)c2ccccc21 (centres undefined)	none
CCN(CC)CCOc1ccc2c(c1)C(=NO)c1cc(OCCN(CC)CC)ccc1-2	HUVEC prolif 384 12, Lung fibro prol 3.0 (no result: Jurkat viability)
CC(O)CNc1nc2c(c(=O)n(C)c(=O)n2C)n1Cc1cccc(Br)c1 (centres undefined)	Jurkat viability 27.7 (no result: H69AR inhibit)
COC(=O)C1=C(N)Oc2cc(N(C)C)ccc2C1c1ccccc1OC (centres undefined)	Jurkat viability 75 (no result: H69AR inhibit)
CC1CCCN(CC(O)CN)C1 (centres undefined)	none (no result: Jurkat viability)
COc1cc(C(=O)Nc2nnc(-c3sccc3C)s2)cc(OC)c1OC	none
CCN(CC)S(=O)(=O)c1ccc2[nH]cc(C(=O)NCCN3CCCCCC3)c(=O)c2c1	none
CCn1cc(/C=N/N=C2\CCC3C4CCc5cc(O)ccc5C4CC[C@]23C)c(C)n1 (some centres undefined)	none (no result: HUVEC prolif 384, MT1-MMP txn act, H69AR inhibit, Lung fibro prol, Jurkat viability)
CCOC(=O)C1=C(C)N(CCCC(=O)NCCn2c(-c3ccccc3)cc(C(=O)OC)c2C)C(=O)NC1c1ccc([N+](=O)[O-])cc1 (centres undefined)	none (no result: HUVEC prolif 384, PTK2B oligo ant, H69AR inhibit, Lung fibro prol, Jurkat viability)
Cc1cccc(-c2cc3nc4c(c(N5CCCC(O)C5)n3n2)CCC4)c1 (centres undefined)	none
Cn1c(=O)c2c(nc(NCc3ccc4c(c3)OCO4)n2Cc2ccc(F)cc2)n(C)c1=O	H69AR inhibit 23 (no result: Jurkat viability)
COc1ccccc1-c1nc(-c2ccccn2)no1	H69AR inhibit 39.7 (no result: MT1-MMP txn act, PTK2B oligo ant)
COc1ccc(NC(=O)C2CCCN(S(=O)(=O)c3cccc4cccnc34)C2)c(OC)c1 (centres undefined)	none (no result: PTK2B oligo ant)
CCn1c(-c2ccc(N(C)C)cc2)nc2ccccc21	Jurkat viability 50
CC1=C(C(=O)Nc2ccccc2)C(c2ccc(C)o2)n2c(s/c(=C/c3ccccc3)c2=O)=N1 (centres undefined)	H69AR inhibit 23 (no result: Jurkat viability)
Cc1ccc(C)c(S(=O)(=O)N2CCC(c3nc4c(nnn4Cc4ccc(F)cc4)c(=O)[nH]3)CC2)c1	none
Cc1cc(Br)ccc1SCC(=O)OCC(=O)Nc1ncc(C(F)(F)F)cc1Cl	none (no result: HUVEC prolif 384, MT1-MMP txn act, H69AR inhibit, Lung fibro prol, Jurkat viability)
CC(Nc1nc(N2CCN(S(C)(=O)=O)CC2)nc2ccccc12)c1ccccc1 (centres undefined)	HUVEC prolif 384 14
CCN(c1ccccc1)S(=O)(=O)c1ccc(C(=O)OC(C)C(=O)NCCC2=CCCCC2)cc1 (centres undefined)	none (no result: HUVEC prolif 384, MT1-MMP txn act, H69AR inhibit, Lung fibro prol, Jurkat viability)
COc1cc(C2C(C#N)=C(N)Oc3cc(N)ccc32)cc(OC)c1OC (centres undefined)	H69AR inhibit 28.8 (no result: MT1-MMP txn act, Jurkat viability)
CCn1cc(C(=O)NCc2cccc(F)c2)c(=O)c2cc(F)c(N3CCN(C(=O)c4ccco4)CC3)cc21	H69AR inhibit 16.2 (no result: Jurkat viability)
Cc1cc(C)n(-c2ccc3cccc(NS(C)(=O)=O)c3n2)n1	HUVEC prolif 384 22.6, H69AR inhibit 20.7, Lung fibro prol 26.3
COC(=O)c1cc(=O)n(CCc2ccccc2)c(=Nc2ccc(F)cc2)s1	H69AR inhibit 1.3 (no result: MT1-MMP txn act, PTK2B oligo ant, Jurkat viability)
CC1Cc2ccccc2N1C(=O)COC(=O)Cn1nnc(-c2ccccc2)n1 (centres undefined)	H69AR inhibit 22
Nn1c(SCC(=O)N2CCN(S(=O)(=O)c3ccc(Cl)cc3)CC2)nnc1-c1cccs1	none (no result: Jurkat viability)
CCOC(=O)c1c(C)oc2c1c(C=NCc1ccccn1)c(O)c1ccccc12	H69AR inhibit 26.8 (no result: PTK2B oligo ant)
COC(=O)[C@@]1(Cc2ccc(F)cc2)[C@H]2c3cc(C(=O)N4CCCC4)n(Cc4c(CO)[nH]cc(C)c4=O)c3C[C@H]2CN1C(=O)c1ccccc1	none (no result: HUVEC prolif 384, PTK2B oligo ant, H69AR inhibit, Lung fibro prol, Jurkat viability)
CCOC(=O)N1CCN(C(=O)c2ccc(C)c(S(=O)(=O)Nc3cccc(C)c3C)c2)CC1	H69AR inhibit 40
O=C(NC1CCCCC1)c1noc2c1CCCCC2	none (no result: Lung fibro prol)
COC(=O)c1ccc(C(/C=C/[C@@H](C)C(=O)NCc2ccc(OC)c(O)c2)NC(=O)OCc2ccccc2)cc1 (some centres undefined)	none (no result: HUVEC prolif 384, PTK2B oligo ant, H69AR inhibit, Lung fibro prol, Jurkat viability)
